How the values were obtained:
[1] = target: T1, Histone-lysine N-methyltransferase EHMT2 (Homo sapiens, UniProt Q96KQ7); assay: Binding affinity to human G9a (913 to 1193 residues) assessed as dissociation constant measured after 1 hr by isothermal titration calorimetry method
T1 sequence (Q96KQ7 whole entry): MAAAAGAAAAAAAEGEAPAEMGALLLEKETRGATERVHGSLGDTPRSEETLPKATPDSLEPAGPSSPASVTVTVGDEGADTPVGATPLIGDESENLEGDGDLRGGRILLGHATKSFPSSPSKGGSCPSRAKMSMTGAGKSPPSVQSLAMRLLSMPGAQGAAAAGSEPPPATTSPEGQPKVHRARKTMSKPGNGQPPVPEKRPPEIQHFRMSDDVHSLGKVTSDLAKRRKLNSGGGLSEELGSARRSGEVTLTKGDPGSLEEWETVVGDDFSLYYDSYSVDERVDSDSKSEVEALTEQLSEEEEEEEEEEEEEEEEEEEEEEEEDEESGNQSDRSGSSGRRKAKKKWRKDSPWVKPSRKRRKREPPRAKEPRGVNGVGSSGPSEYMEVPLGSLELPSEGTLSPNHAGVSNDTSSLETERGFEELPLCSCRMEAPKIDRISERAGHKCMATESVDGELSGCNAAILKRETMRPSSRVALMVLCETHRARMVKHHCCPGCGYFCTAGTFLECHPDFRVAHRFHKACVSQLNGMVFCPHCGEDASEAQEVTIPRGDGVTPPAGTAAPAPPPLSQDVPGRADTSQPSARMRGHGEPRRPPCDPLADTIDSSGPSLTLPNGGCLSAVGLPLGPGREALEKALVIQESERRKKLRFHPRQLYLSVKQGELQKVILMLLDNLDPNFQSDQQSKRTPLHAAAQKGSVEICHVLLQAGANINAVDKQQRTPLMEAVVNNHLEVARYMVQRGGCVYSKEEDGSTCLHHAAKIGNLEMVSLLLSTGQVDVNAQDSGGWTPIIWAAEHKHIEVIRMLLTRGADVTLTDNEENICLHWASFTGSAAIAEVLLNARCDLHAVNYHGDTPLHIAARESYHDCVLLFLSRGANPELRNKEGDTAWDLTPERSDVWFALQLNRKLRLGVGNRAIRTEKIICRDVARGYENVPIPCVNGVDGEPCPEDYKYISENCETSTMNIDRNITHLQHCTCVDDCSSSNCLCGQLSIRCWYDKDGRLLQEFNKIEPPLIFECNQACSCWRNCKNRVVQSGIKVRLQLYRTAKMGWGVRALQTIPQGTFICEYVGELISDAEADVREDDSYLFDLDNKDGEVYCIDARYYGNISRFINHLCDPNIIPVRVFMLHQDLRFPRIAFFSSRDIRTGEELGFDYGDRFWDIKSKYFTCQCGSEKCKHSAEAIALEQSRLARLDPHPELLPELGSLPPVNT
Method in brief: (§1)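 ITC at 25 °C in 50 mM Tris-HCl pH 7.5, 150 mM NaCl, 1% DMSO; 500 μM compound in syringe titrated into 50 μM G9a or GLP catalytic domain in cell (initial 0.4 μL injection then 13 injections), stirring 750 rpm; run time about 50 min; single binding site fit; mean ± SD of two independent measurements.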

[2] = target: T2, Histone-lysine N-methyltransferase EHMT1 (Homo sapiens, UniProt Q9H9B1); assay: Inhibition of human GLP (982 to 1266 residues) using H3 peptide substrate preincubated for 5 mins followed by SAM addition measured after 10 mins by SAHH-coupled biochemical assay
T2 sequence (Q9H9B1 whole entry): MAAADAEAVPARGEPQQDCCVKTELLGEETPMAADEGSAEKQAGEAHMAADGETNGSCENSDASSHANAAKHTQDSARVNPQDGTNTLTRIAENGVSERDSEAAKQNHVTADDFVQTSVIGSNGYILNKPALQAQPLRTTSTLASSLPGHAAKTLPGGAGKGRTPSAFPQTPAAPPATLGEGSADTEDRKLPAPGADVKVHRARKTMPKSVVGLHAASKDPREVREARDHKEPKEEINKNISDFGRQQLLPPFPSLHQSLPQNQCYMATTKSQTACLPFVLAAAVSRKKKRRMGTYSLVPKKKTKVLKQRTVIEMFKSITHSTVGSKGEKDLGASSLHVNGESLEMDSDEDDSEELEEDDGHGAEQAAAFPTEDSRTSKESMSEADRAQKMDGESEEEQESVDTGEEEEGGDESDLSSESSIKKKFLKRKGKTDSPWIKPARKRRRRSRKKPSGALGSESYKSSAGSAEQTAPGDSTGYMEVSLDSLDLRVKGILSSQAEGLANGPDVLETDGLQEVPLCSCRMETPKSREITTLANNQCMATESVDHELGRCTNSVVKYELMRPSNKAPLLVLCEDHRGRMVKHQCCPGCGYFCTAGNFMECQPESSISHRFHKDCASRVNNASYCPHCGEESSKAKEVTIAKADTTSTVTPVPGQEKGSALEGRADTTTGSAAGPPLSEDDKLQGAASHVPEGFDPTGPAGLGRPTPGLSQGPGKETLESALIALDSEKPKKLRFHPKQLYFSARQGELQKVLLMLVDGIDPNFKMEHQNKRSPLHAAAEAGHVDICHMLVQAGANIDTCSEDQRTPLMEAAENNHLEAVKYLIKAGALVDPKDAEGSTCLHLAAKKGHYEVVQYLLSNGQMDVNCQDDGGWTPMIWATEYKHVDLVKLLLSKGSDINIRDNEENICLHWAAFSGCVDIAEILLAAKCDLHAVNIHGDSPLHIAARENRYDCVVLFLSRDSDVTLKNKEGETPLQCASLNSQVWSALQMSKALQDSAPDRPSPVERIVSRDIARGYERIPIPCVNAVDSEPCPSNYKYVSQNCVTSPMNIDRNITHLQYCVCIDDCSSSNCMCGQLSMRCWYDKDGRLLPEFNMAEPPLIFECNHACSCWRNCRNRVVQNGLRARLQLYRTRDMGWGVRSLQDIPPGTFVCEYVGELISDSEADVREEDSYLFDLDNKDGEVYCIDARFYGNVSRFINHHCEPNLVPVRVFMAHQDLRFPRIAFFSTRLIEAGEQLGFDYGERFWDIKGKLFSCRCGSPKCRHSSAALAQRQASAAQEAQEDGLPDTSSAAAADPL

[3] = target: T2, Histone-lysine N-methyltransferase EHMT1; assay: Binding affinity to human GLP (982 to 1266 residues) assessed as dissociation constant measured after 1 hr by isothermal titration calorimetry method; method in brief: as §1
[4] = target: T1, Histone-lysine N-methyltransferase EHMT2; assay: Inhibition of human G9a (913 to 1193 residues) using H3 peptide substrate preincubated for 5 mins followed by SAM addition measured after 10 mins by SAHH-coupled biochemical assay
[5] = target: T3, Histone-lysine N-methyltransferase EHMT2 (Homo sapiens) (UniProt Q96KQ7); assay: Inhibition of human G9a (913 to 1193 residues) assessed as covalent modification by measuring G9a adduct formation at 50 uM incubated for 1 hr by mass spectrometry relative to control
T3 sequence (whole entry): T1 sequence (Q96KQ7 whole entry)
Method in brief: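 Purified G9a or GLP catalytic domain (5 μM) in 50 mM Tris-HCl pH 7.5, 150 mM NaCl incubated with 50 μM compound or DMSO at room temperature (1 h, or 30 and 60 min in time course); intact mass by ESI LC/MS-TOF; adduct % = adduct/(protein + adduct) × 100.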

Row | Structure (SMILES) | Kd [1] [µM] | IC50 [2] [µM] | Kd [3] [µM] | IC50 [4] [µM] | inhibition [5] [%]
1 | CCC(=O)Nc1cc(NC2CCN(C(C)C)CC2)c2cc(OC)c(OCCCN3CCCC3)cc2n1 | 0.048 | 0.151 | 0.016 | 0.211 | –
2 | C=CC(=O)Nc1nc(NC2CCN(C(C)C)CC2)c2cc(OC)c(OCCCN3CCCC3)cc2n1 | – | – | – | – | 40
